PglD DTNB = C. jejuni PglD acetyltransferase inhibitors, primary screen, biochemical, DTNB colorimetric, single point; UDP-N-acetylbacillosamine N-acetyltransferase PglD (Campylobacter jejuni); purified PglD enzyme, DTNB colorimetric CoA detection; inhibition, % at 12.5 µM; hit rate 0.098% among 360,000; AID 602405, 2012; in the data active means inhibition above about 16%, passing the limit was not always enough
PfHsp90 yeast 2 = growth inhibition of PfHsp90-expressing yeast, primary screen, antimalarial PfHsp90 inhibitor project, S. cerevisiae, BacTiter-Glo luminescence, single point, set 2 | hit rate 0.32% among 310,000 | AID 504621, 2011 | BacTiter-Glo ATP, 48 h; yeast lacking PDR1 and PDR3 efflux regulators | inhibition, % at 9.4 µM;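 active means every replicate shows inhibition above about 80%, whatever the replicate mean, limit read from the data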;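 further: 0% = DMSO neutral controls and 100% = 20 µM radicicol positive controls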
Rtt109 Vps75 = inhibitors of C. albicans Rtt109/Vps75 HAT, primary screen, biochemical, ThioGlo CoA-SH fluorescence, plate reader. purified Rtt109/Vps75, 4 h. Histone acetyltransferase RTT109 (Candida albicans (strain SC5314 / ATCC MYA-2876)), …. hit rate 0.16% among 330,000. inhibition, % at 34.9 µM;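 active means inhibition of at least 50% in every replicate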
Target sequence (Q5AAJ8 whole entry, looked up): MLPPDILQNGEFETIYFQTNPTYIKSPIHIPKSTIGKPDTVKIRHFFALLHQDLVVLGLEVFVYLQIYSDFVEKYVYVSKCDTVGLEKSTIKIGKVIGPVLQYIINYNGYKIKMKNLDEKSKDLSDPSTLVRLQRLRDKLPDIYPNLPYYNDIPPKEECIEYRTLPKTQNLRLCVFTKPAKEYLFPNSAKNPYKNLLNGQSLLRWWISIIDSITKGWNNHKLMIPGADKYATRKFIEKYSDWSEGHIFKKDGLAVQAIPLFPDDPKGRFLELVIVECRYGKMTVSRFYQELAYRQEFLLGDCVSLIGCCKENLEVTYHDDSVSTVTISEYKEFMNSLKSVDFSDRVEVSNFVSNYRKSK
CSC inhib = cancer stem cell viability inhibitors, primary screen, luminescence; hit rate 1.1% among 300,000; AID 2717, 2010; inhibition, % at 7.5 µM; cancer stem cell-like cells viability; in the data active means inhibition above about 75%; tested in HMLE shEcad cells
SKKanGAS inh = S. pyogenes SKKanGAS growth inhibitors in kanamycin, primary screen, streptokinase expression inhibitor project, SKKanGAS strain, BacTiter-Glo luminescence. inhibition, % at 7.5 µM. 6 h. hit rate 1.3% among 300,000;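 active means mean replicate score, as percent of positive control median, at least 50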;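 further: strain carries kanamycin resistance gene driven by streptokinase promoter and grows in 40 µg/ml kanamycin; loss of luminescence reflects streptokinase promoter inhibition or plain growth inhibition; 0% = median of DMSO wells and 100% = positive control at its reference dose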
FN deposition inh = inhibitors of fibronectin matrix deposition, primary screen, AH1F cells, Alexa488-fibronectin fluorescence, plate reader | AH1F fibroblasts, overnight | inhibition, % at 12.6 µM | hit rate 0.086% among 350,000 | AID 743247, 2014;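 active means mean inhibition across replicates of 30% or more, regardless of how many single replicates reach that level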;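 further: positive control wells lacked labelled fibronectin entirely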
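Assay system: AH1F fibroblasts / Quantity: 10000 cells per well / Medium: DMEM plus 2% serum, read in PBS / Reagent: labelled fibronectin 24 nM / Dosing: single dose, pinned / Times: 1 h cell attachment, overnight exposure to compound and label / Signal: fluorescence, ex 485 nm, em 525 nm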
Starred values were filed as active, the others as inactive. In the library only some 1.7% were active in any assay of this set; here they are far more common.

CCCCc1ccc(N=N/C(C(=O)Nc2ccc(NC(C)=O)cc2OC)=C(/C)O)cc1 was read as PglD DTNB -2.4, PfHsp90 yeast 2 -12.9, Rtt109 Vps75 7.7, CSC inhib 80.0*, SKKanGAS inh 1.1 and FN deposition inh -3.3.
Screening COc1ccc(C(=O)C(CN2CCCC2)c2ccccc2)cc1 (stereo not drawn) returned PglD DTNB -0.9, PfHsp90 yeast 2 0.4, Rtt109 Vps75 -17.1, CSC inhib 86.2*, SKKanGAS inh 0.5 and FN deposition inh -0.7.
CO[C@H]1CN(C)C(=O)c2ccc(NS(=O)(=O)c3ccc(Cl)cc3)cc2OC[C@H](C)N(C)C[C@@H]1C was read as FN deposition inh -5.5.
Screening CCOC(=O)N(C)C[C@@H]1OCc2ccccc2-c2c(n(C)c3ccccc23)C(=O)N([C@@H](C)CO)C[C@H]1C returned PglD DTNB 0.6 and FN deposition inh 1.1.
C[C@@H]1CN([C@H](C)CO)C(=O)c2cccc(NC(=O)Nc3ccc(C(F)(F)F)cc3)c2O[C@H]1CN(C)C(=O)Nc1ccccc1 was read as PglD DTNB -1.1.
Screening O=[N+]([O-])c1ccc(N/N=C/c2ccc[nH]2)cc1 returned PglD DTNB -10.3, PfHsp90 yeast 2 -7.8, Rtt109 Vps75 40.5, CSC inhib 88.4* and FN deposition inh -12.3.
CCSc1nnc(NC(=O)c2nc(-c3ccccc3)n(-c3ccccc3)n2)s1 was read as PglD DTNB 5.9, PfHsp90 yeast 2 -8.0, Rtt109 Vps75 -2.9 and SKKanGAS inh 62.5*.
`CCCCCCSc1cc(-c2nc3cc(C)ccn3c2NC2CCCCC2)ccc1OC` gave PglD DTNB -0.8, PfHsp90 yeast 2 -14.9, Rtt109 Vps75 1.7, CSC inhib 42.9, SKKanGAS inh 32.8 and FN deposition inh -2.2.
Oc1c(Cl)cc(Cl)cc1C(C#Cc1ccccc1)N1CCOCC1 (stereo not drawn) was read as PglD DTNB 6.1, PfHsp90 yeast 2 -13.7, Rtt109 Vps75 -11.9, CSC inhib 35.3 and SKKanGAS inh 90.0*.
Screening O/N=C/c1ccc2cccc(O)c2n1 returned PglD DTNB -5.9, PfHsp90 yeast 2 -2.3, Rtt109 Vps75 5.3, CSC inhib 5.0, SKKanGAS inh 12.1 and FN deposition inh 7.2.
CC(C)c1nnc(NC(=O)c2nc(S(=O)(=O)Cc3ccccc3F)ncc2Cl)s1 was read as CSC inhib 102.4*, SKKanGAS inh 4.8 and FN deposition inh -7.1.
For COC(=O)C1CCN(C(=O)c2oc3c(Cl)cc(C)cc3c2C)CC1 the results were PglD DTNB 0.3, PfHsp90 yeast 2 -6.4, Rtt109 Vps75 6.6, CSC inhib 8.8, SKKanGAS inh 5.2 and FN deposition inh -17.1.
`O=C(Cc1ccccn1)N[C@H]1CC[C@H](CCNC(=O)c2cc(Cl)cc(Cl)c2)O[C@@H]1CO` gave PglD DTNB 0.4 and FN deposition inh -4.4.
Screening C=CCSc1nnc(NC(=O)c2nc(SCC)ncc2Cl)s1 returned Rtt109 Vps75 6.0, CSC inhib 10.2 and SKKanGAS inh 12.3.
For O=C(Nc1ccccc1N1CCOCC1)c1ccc([N+](=O)[O-])s1 the results were PglD DTNB 0.1, PfHsp90 yeast 2 103.4*, Rtt109 Vps75 7.4, CSC inhib 3.0 and FN deposition inh -0.1.
For O=C(Nc1nc(-c2cc(Cl)sc2Cl)cs1)c1ccc(Br)s1 the results were PglD DTNB -3.0, PfHsp90 yeast 2 -6.6, Rtt109 Vps75 -15.8, CSC inhib 39.4, SKKanGAS inh 6.0 and FN deposition inh -1.8.
For CC(C)(C)Nc1nc(NN)nc(NC(C)(C)C)n1 the results were PglD DTNB -1.6, PfHsp90 yeast 2 -6.3, Rtt109 Vps75 -1.6, CSC inhib 17.5 and SKKanGAS inh 87.0*.

High-throughput results (PubChem BioAssay)
